From ChEMBL document CHEMBL4673184, “Synthesis and biological evaluation of S-lipidated lipopeptides of a connexin 43 channel inhibitory peptide” (RSC Med Chem, 2020) come the findings set out here.

The structures appear in SMILES notation. Active and inactive are the calls of the source. The rule behind the calls is not given here. Where a SMILES comes first, the peptide text is derived from it. [ ]: non-standard residue; d: D form. The star is where a group is joined. Ethyl(2-stearoyloxy) = CCCCCCCCCCCCCCCCCC(=O)OCC*; Ethyl(2-palmitoyloxy) = CCCCCCCCCCCCCCCC(=O)OCC*; CH2CH2OBz(4-tBu) = CC(C)(C)c1ccc(C(=O)OCC*)cc1; Ethyl(2-decanoyloxy) = CCCCCCCCCC(=O)OCC*; Ethyl(2-butanoyloxy) = CCCC(=O)OCC*; Ethyl(2-OPiv) = CC(C)(C)C(=O)OCC*; Mpa = O=C(O)CCS

Sequence of Gap junction alpha-1 protein (Homo sapiens) (P17302 whole entry): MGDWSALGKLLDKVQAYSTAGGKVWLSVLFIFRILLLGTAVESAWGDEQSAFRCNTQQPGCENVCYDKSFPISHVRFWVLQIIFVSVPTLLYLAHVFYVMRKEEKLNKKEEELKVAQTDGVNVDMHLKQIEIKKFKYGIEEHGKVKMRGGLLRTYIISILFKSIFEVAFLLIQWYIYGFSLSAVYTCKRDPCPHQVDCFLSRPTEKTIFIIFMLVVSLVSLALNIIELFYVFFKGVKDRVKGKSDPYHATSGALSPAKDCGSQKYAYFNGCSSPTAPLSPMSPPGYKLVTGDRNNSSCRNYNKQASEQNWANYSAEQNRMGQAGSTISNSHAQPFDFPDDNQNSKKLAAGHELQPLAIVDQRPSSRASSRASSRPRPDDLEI

The target in this assay is Gap junction alpha-1 protein (Homo sapiens) (UniProt P17302). In words: Inhibition of Cx43 in hypoxic-acidic ion-shifted ringers solution-induced human cerebral microvascular endothelial cell model of ischaemic injury assessed as ATP release at 10 uM measured after 2 hrs by luciferin-luciferase based luminescence assay relative to control. Also noted: scale not given: the % may be the effect or the level left. An outline of the steps:
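hCMVEC (passages 8-17) seeded at 2 x 10^6/well on collagen-I (1 µg/cm²) and grown 48 h to a confluent monolayer. Washed in NR, then exposed 2 h in HAIR (pH 6.6, N₂-bubbled, low Ca²⁺, K-gluconate/NMDG) containing peptide at 10 µM. Supernatant diluted 1:10 in firefly luciferase mix and read at 560 nm against an ATP standard (0-50 nM). Expressed as % of HAIR-only, mean of n=3.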
As for `CCCCCCCCCC(=O)OCCSC[C@H](NC(=O)[C@H](CCCCN)NC(=O)[C@H](CCC(=O)O)NC(=O)[C@@H](NC(=O)[C@@H]1CCCN1C(=O)[C@H](CCCNC(=N)N)NC(=O)[C@H](CO)NC(=O)[C@H](CC(C)C)NC(=O)[C@H](Cc1ccccc1)NC(=O)[C@H](CS)NC(=O)[C@H](CC(=O)O)NC(=O)[C@@H](N)C(C)C)[C@@H](C)O)C(=O)O` (H-VDCFLSRPTEKC(Ethyl(2-decanoyloxy))-OH), the result was inactive. Take `CCCCCCCCCCCCCCCCCC(=O)OCCSC[C@H](NC(=O)[C@H](CCCCN)NC(=O)[C@H](CCC(=O)O)NC(=O)[C@@H](NC(=O)[C@@H]1CCCN1C(=O)[C@H](CCCNC(=N)N)NC(=O)[C@H](CO)NC(=O)[C@H](CC(C)C)NC(=O)[C@H](Cc1ccccc1)NC(=O)[C@H](CS)NC(=O)[C@H](CC(=O)O)NC(=O)[C@@H](N)C(C)C)[C@@H](C)O)C(=O)O` (H-VDCFLSRPTEKC(Ethyl(2-stearoyloxy))-OH): the Activity amounted to 129%.

In the case of `CCCC(=O)OCCSC[C@H](NC(=O)[C@H](CC(C)C)NC(=O)[C@H](Cc1ccccc1)NC(=O)[C@H](CS)NC(=O)[C@H](CC(=O)O)NC(=O)[C@@H](N)C(C)C)C(=O)N[C@@H](CCCNC(=N)N)C(=O)N1CCC[C@H]1C(=O)N[C@H](C(=O)N[C@@H](CCC(=O)O)C(=O)N[C@@H](CCCCN)C(=O)N[C@H](C(=O)O)[C@@H](C)O)[C@@H](C)O` (H-VDCFLC(Ethyl(2-butanoyloxy))RPTEKT-OH), the result was inactive. As for `CCCCCCCCCCCCCCCCCC(=O)OCCSC[C@H](NC(=O)[C@H](CC(C)C)NC(=O)[C@H](Cc1ccccc1)NC(=O)[C@H](CS)NC(=O)[C@H](CC(=O)O)NC(=O)[C@@H](N)C(C)C)C(=O)N[C@@H](CCCNC(=N)N)C(=O)N1CCC[C@H]1C(=O)N[C@H](C(=O)N[C@@H](CCC(=O)O)C(=O)N[C@@H](CCCCN)C(=O)N[C@H](C(=O)O)[C@@H](C)O)[C@@H](C)O` (H-VDCFLC(Ethyl(2-stearoyloxy))RPTEKT-OH), the result was inactive. With `CCCC(=O)OCCSC[C@H](NC(=O)[C@@H]1CCCN1C(=O)[C@H](CCCNC(=N)N)NC(=O)[C@H](CO)NC(=O)[C@H](CC(C)C)NC(=O)[C@H](Cc1ccccc1)NC(=O)[C@H](CS)NC(=O)[C@H](CC(=O)O)NC(=O)[C@@H](N)C(C)C)C(=O)N[C@@H](CCC(=O)O)C(=O)N[C@@H](CCCCN)C(=O)N[C@H](C(=O)O)[C@@H](C)O` (H-VDCFLSRPC(Ethyl(2-butanoyloxy))EKT-OH) the entry was “inactive”; with `CCCCCCCCCCCCCCCCCC(=O)OCCSC[C@H](N)C(=O)N[C@@H](CC(=O)O)C(=O)N[C@@H](CS)C(=O)N[C@@H](Cc1ccccc1)C(=O)N[C@@H](CC(C)C)C(=O)N[C@@H](CO)C(=O)N[C@@H](CCCNC(=N)N)C(=O)N1CCC[C@H]1C(=O)N[C@H](C(=O)N[C@@H](CCC(=O)O)C(=O)N[C@@H](CCCCN)C(=O)N[C@H](C(=O)O)[C@@H](C)O)[C@@H](C)O` (H-C(Ethyl(2-stearoyloxy))DCFLSRPTEKT-OH), “inactive”; with `CCCC(=O)OCCSC[C@H](NC(=O)[C@H](CS)NC(=O)[C@H](CC(=O)O)NC(=O)[C@@H](N)C(C)C)C(=O)N[C@@H](CC(C)C)C(=O)N[C@@H](CO)C(=O)N[C@@H](CCCNC(=N)N)C(=O)N1CCC[C@H]1C(=O)N[C@H](C(=O)N[C@@H](CCC(=O)O)C(=O)N[C@@H](CCCCN)C(=O)N[C@H](C(=O)O)[C@@H](C)O)[C@@H](C)O` (H-VDCC(Ethyl(2-butanoyloxy))LSRPTEKT-OH), “inactive”. On to `CCCCCCCCCCCCCCCC(=O)OCCSC[C@H](NC(=O)[C@@H]1CCCN1C(=O)[C@H](CCCNC(=N)N)NC(=O)[C@H](CO)NC(=O)[C@H](CC(C)C)NC(=O)[C@H](Cc1ccccc1)NC(=O)[C@H](CS)NC(=O)[C@H](CC(=O)O)NC(=O)[C@@H](N)C(C)C)C(=O)N[C@@H](CCC(=O)O)C(=O)N[C@@H](CCCCN)C(=O)N[C@H](C(=O)O)[C@@H](C)O` (H-VDCFLSRPC(Ethyl(2-palmitoyloxy))EKT-OH), for which the Activity was 102%. Take `CC1(C)[C@@H](OC(=O)CCC(=O)O)CC[C@]2(C)[C@H]3C(=O)C=C4[C@@H]5C[C@@](C)(C(=O)O)CC[C@]5(C)CC[C@@]4(C)[C@]3(C)CC[C@@H]12`: the Activity came to 23.3%. As to `CC(C)C[C@H](NC(=O)[C@H](Cc1ccccc1)NC(=O)[C@H](CS)NC(=O)[C@H](CC(=O)O)NC(=O)[C@@H](N)C(C)C)C(=O)N[C@@H](CO)C(=O)N[C@@H](CCCNC(=N)N)C(=O)N1CCC[C@H]1C(=O)N[C@@H](CSCCOC(=O)C(C)(C)C)C(=O)N[C@@H](CCC(=O)O)C(=O)N[C@@H](CCCCN)C(=O)N[C@H](C(=O)O)[C@@H](C)O` (H-VDCFLSRPC(Ethyl(2-OPiv))EKT-OH), the outcome was inactive.

Consider `CC(C)C[C@H](NC(=O)[C@H](CSCCOC(=O)c1ccc(C(C)(C)C)cc1)NC(=O)[C@H](CS)NC(=O)[C@H](CC(=O)O)NC(=O)[C@@H](N)C(C)C)C(=O)N[C@@H](CO)C(=O)N[C@@H](CCCNC(=N)N)C(=O)N1CCC[C@H]1C(=O)N[C@H](C(=O)N[C@@H](CCC(=O)O)C(=O)N[C@@H](CCCCN)C(=O)N[C@H](C(=O)O)[C@@H](C)O)[C@@H](C)O` (H-VDCC(CH2CH2OBz(4-tBu))LSRPTEKT-OH), for which the result was inactive. Then `CCCCCCCCCCCCCCCC(=O)OCCSC[C@H](NC(=O)[C@H](CCCCN)NC(=O)[C@H](CCC(=O)O)NC(=O)[C@@H](NC(=O)[C@@H]1CCCN1C(=O)[C@H](CCCNC(=N)N)NC(=O)[C@H](CO)NC(=O)[C@H](CC(C)C)NC(=O)[C@H](Cc1ccccc1)NC(=O)[C@H](CS)NC(=O)[C@H](CC(=O)O)NC(=O)[C@@H](N)C(C)C)[C@@H](C)O)C(=O)O` (H-VDCFLSRPTEKC(Ethyl(2-palmitoyloxy))-OH), with 131%; and `CCCCCCCCCCCCCCCC(=O)OCCSC[C@H](NC(=O)[C@@H](NC(=O)[C@@H]1CCCN1C(=O)[C@H](CCCNC(=N)N)NC(=O)[C@H](CO)NC(=O)[C@H](CC(C)C)NC(=O)[C@H](Cc1ccccc1)NC(=O)[C@H](CS)NC(=O)[C@H](CC(=O)O)NC(=O)[C@@H](N)C(C)C)[C@@H](C)O)C(=O)N[C@@H](CCCCN)C(=O)N[C@H](C(=O)O)[C@@H](C)O` (H-VDCFLSRPTC(Ethyl(2-palmitoyloxy))KT-OH), with 114%; and `CCCCCCCCCCCCCCCC(=O)OCCSC[C@H](NC(=O)[C@H](CC(C)C)NC(=O)[C@H](Cc1ccccc1)NC(=O)[C@H](CS)NC(=O)[C@H](CC(=O)O)NC(=O)[C@@H](N)C(C)C)C(=O)N[C@@H](CCCNC(=N)N)C(=O)N1CCC[C@H]1C(=O)N[C@H](C(=O)N[C@@H](CCC(=O)O)C(=O)N[C@@H](CCCCN)C(=O)N[C@H](C(=O)O)[C@@H](C)O)[C@@H](C)O` (H-VDCFLC(Ethyl(2-palmitoyloxy))RPTEKT-OH), with “inactive”. Turning to `CCCCCCCCCCCCCCCC(=O)OCCSCCC(=O)N[C@H](C(=O)N[C@@H](CC(=O)O)C(=O)N[C@@H](CS)C(=O)N[C@@H](Cc1ccccc1)C(=O)N[C@@H](CC(C)C)C(=O)N[C@@H](CO)C(=O)N[C@@H](CCCNC(=N)N)C(=O)N1CCC[C@H]1C(=O)N[C@H](C(=O)N[C@@H](CCC(=O)O)C(=O)N[C@@H](CCCCN)C(=O)N[C@H](C(=O)O)[C@@H](C)O)[C@@H](C)O)C(C)C` ([Mpa](Ethyl(2-palmitoyloxy))VDCFLSRPTEKT-OH), the result was inactive. With `CC(C)C[C@H](NC(=O)[C@H](Cc1ccccc1)NC(=O)[C@H](CS)NC(=O)[C@H](CC(=O)O)NC(=O)[C@@H](N)C(C)C)C(=O)N[C@@H](CSCCOC(=O)C(C)(C)C)C(=O)N[C@@H](CCCNC(=N)N)C(=O)N1CCC[C@H]1C(=O)N[C@H](C(=O)N[C@@H](CCC(=O)O)C(=O)N[C@@H](CCCCN)C(=O)N[C@H](C(=O)O)[C@@H](C)O)[C@@H](C)O` (H-VDCFLC(Ethyl(2-OPiv))RPTEKT-OH) the entry was “inactive”; with `CCCCCCCCCCCCCCCC(=O)OCCSC[C@H](NC(=O)[C@H](CS)NC(=O)[C@H](CC(=O)O)NC(=O)[C@@H](N)C(C)C)C(=O)N[C@@H](CC(C)C)C(=O)N[C@@H](CO)C(=O)N[C@@H](CCCNC(=N)N)C(=O)N1CCC[C@H]1C(=O)N[C@H](C(=O)N[C@@H](CCC(=O)O)C(=O)N[C@@H](CCCCN)C(=O)N[C@H](C(=O)O)[C@@H](C)O)[C@@H](C)O` (H-VDCC(Ethyl(2-palmitoyloxy))LSRPTEKT-OH), “inactive”. Then `CCCCCCCCCCCCCCCC(=O)OCCSC[C@H](N)C(=O)N[C@@H](CC(=O)O)C(=O)N[C@@H](CS)C(=O)N[C@@H](Cc1ccccc1)C(=O)N[C@@H](CC(C)C)C(=O)N[C@@H](CO)C(=O)N[C@@H](CCCNC(=N)N)C(=O)N1CCC[C@H]1C(=O)N[C@H](C(=O)N[C@@H](CCC(=O)O)C(=O)N[C@@H](CCCCN)C(=O)N[C@H](C(=O)O)[C@@H](C)O)[C@@H](C)O` (H-C(Ethyl(2-palmitoyloxy))DCFLSRPTEKT-OH), with “inactive”; and `CCCCCCCCCC(=O)OCCSC[C@H](N)C(=O)N[C@@H](CC(=O)O)C(=O)N[C@@H](CS)C(=O)N[C@@H](Cc1ccccc1)C(=O)N[C@@H](CC(C)C)C(=O)N[C@@H](CO)C(=O)N[C@@H](CCCNC(=N)N)C(=O)N1CCC[C@H]1C(=O)N[C@H](C(=O)N[C@@H](CCC(=O)O)C(=O)N[C@@H](CCCCN)C(=O)N[C@H](C(=O)O)[C@@H](C)O)[C@@H](C)O` (H-C(Ethyl(2-decanoyloxy))DCFLSRPTEKT-OH), with “inactive”; and `CC(C)C[C@H](NC(=O)[C@H](Cc1ccccc1)NC(=O)[C@H](CS)NC(=O)[C@H](CC(=O)O)NC(=O)[C@@H](N)C(C)C)C(=O)N[C@@H](CO)C(=O)N[C@@H](CCCNC(=N)N)C(=O)N1CCC[C@H]1C(=O)N[C@H](C(=O)N[C@@H](CSCCOC(=O)C(C)(C)C)C(=O)N[C@@H](CCCCN)C(=O)N[C@H](C(=O)O)[C@@H](C)O)[C@@H](C)O` (H-VDCFLSRPTC(Ethyl(2-OPiv))KT-OH), with “inactive”.
